# Assay results published in ChEMBL document CHEMBL4177662, “Phosphamide-containing diphenylpyrimidine analogues (PA-DPPYs) as potent focal adhesion kinase (FAK) inhibitors with enhanced activity against pancreatic cancer cell lines” (Bioorg Med Chem, 2017).
# Experiments:
# [1] = tested on: ASPC1; assay: Induction of apoptosis in human Aspc-1 cells assessed as late apoptotic cells at 2.5 uM after 72 hrs by Annexin V-FITC/propidium iodide staining-based flow cytometry (reference value: 0%); type: functional
# In short: (§1)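 AsPC-1 cells (3 to 5×10^5 per well) were treated with DMSO solvent control or compound for 72 h in medium with 5% FBS. Cells were then stained with Annexin V-FITC and propidium iodide and analysed by flow cytometry. One representative experiment shown.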
# [2] = tested on: ASPC1; assay: Induction of apoptosis in human Aspc-1 cells assessed as viable cells at 10 uM after 72 hrs by Annexin V-FITC/propidium iodide staining-based flow cytometry (reference value: 100%); type: functional; settings: ASPC1, 72 h, read-out: Activity; in short: as §1
# [3] = tested on: ASPC1; assay: Induction of apoptosis in human Aspc-1 cells assessed as late apoptotic cells at 10 uM after 72 hrs by Annexin V-FITC/propidium iodide staining-based flow cytometry (reference value: 0%); type: functional; in short: as §1
# [4] = tested on: ASPC1; assay: Induction of apoptosis in human Aspc-1 cells assessed as necrotic cells at 10 uM after 72 hrs by Annexin V-FITC/propidium iodide staining-based flow cytometry (reference value: 0%); type: functional; in short: as §1
# [5] = tested on: ASPC1; assay: Antiproliferative activity against human Aspc-1 cells after 72 hrs by MTT assay; type: functional, cell-based; settings: ASPC1, 72 h
# In short: (§2)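 Cells grown in DMEM with 10% FBS and 1% penicillin-streptomycin at 37 °C, 5% CO2. Seeded at 4,000 to 5,000 cells/well, cultured one day, then exposed to compounds for 72 h at 1.25 to 40 μmol/L, five replicates per concentration. MTT absorbance read at 570 nm. IC50 from five-point dose-response curves; mean of at least three separate experiments.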
# [6] = tested on: ASPC1; assay: Antiproliferative activity against human Aspc-1 cells assessed as cell viability at 0.5 uM after 72 hrs by MTT assay (reference value: 97%); type: functional; settings: ASPC1, 72 h, read-out: Activity
# [7] = tested on: BXPC-3; assay: Antiproliferative activity against human BxPC3 cells after 72 hrs by MTT assay; type: functional, cell-based; settings: BXPC-3, 72 h; in short: as §2
# [8] = tested on: Epidermal growth factor receptor (Homo sapiens), P00533 [T790M]; assay: Inhibition of recombinant GST-tagged human EGFR cytoplasmic domain (668 to 1210 residues) T790M mutant expressed in baculovirus expression system at 100 nM relative to control
# Chain of Epidermal growth factor receptor (Homo sapiens), P00533 [T790M] (P00533 whole entry T790M, the tested form may be a part): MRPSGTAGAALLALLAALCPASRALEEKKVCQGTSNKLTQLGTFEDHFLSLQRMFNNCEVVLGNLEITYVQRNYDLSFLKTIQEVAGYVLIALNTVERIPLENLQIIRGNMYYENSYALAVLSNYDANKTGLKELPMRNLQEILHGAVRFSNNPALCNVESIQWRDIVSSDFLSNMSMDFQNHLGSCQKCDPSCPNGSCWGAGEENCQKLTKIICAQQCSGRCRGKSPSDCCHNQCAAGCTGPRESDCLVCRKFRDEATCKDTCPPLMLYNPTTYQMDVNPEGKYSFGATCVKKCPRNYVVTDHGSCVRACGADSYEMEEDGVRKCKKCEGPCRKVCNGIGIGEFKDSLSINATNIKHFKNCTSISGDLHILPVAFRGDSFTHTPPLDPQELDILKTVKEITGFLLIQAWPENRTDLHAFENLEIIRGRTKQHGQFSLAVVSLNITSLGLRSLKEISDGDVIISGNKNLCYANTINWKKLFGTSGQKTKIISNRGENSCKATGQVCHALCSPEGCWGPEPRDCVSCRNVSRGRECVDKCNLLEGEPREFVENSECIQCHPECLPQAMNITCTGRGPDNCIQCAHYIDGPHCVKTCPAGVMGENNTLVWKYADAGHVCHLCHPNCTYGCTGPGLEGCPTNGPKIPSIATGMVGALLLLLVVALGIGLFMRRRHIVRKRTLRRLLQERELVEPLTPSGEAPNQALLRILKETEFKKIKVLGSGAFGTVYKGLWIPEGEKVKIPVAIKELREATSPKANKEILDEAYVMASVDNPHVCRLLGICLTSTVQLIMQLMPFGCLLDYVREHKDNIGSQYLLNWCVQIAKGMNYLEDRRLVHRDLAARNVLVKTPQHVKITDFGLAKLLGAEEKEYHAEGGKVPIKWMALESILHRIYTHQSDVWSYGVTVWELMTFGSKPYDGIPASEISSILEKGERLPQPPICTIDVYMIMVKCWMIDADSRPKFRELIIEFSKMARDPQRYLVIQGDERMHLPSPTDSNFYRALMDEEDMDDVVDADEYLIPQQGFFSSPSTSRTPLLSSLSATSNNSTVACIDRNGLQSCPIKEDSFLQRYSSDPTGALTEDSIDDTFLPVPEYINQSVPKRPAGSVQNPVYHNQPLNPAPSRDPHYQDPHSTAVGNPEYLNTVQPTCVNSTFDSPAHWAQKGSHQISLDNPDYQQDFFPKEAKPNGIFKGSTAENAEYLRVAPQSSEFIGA
# In short: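 Part of a small kinase-panel profile run by an outsourced biochemical profiling service. The test compound was given at a single concentration of 100 nM, and activity was reported as percent inhibition rate.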
# [9] = tested on: ASPC1; assay: Induction of apoptosis in human Aspc-1 cells assessed as viable cells at 5 uM after 72 hrs by Annexin V-FITC/propidium iodide staining-based flow cytometry (reference value: 100%); type: functional; settings: ASPC1, 72 h, read-out: Activity; in short: as §1
# [10] = biological target: T1, Tyrosine-protein kinase JAK3 (Homo sapiens) (UniProt P52333); assay: Inhibition of recombinant GST-tagged human JAK3 catalytic domain (781 to 1124 residues) expressed in baculovirus expression system at 100 nM relative to control
# T1 sequence (whole entry): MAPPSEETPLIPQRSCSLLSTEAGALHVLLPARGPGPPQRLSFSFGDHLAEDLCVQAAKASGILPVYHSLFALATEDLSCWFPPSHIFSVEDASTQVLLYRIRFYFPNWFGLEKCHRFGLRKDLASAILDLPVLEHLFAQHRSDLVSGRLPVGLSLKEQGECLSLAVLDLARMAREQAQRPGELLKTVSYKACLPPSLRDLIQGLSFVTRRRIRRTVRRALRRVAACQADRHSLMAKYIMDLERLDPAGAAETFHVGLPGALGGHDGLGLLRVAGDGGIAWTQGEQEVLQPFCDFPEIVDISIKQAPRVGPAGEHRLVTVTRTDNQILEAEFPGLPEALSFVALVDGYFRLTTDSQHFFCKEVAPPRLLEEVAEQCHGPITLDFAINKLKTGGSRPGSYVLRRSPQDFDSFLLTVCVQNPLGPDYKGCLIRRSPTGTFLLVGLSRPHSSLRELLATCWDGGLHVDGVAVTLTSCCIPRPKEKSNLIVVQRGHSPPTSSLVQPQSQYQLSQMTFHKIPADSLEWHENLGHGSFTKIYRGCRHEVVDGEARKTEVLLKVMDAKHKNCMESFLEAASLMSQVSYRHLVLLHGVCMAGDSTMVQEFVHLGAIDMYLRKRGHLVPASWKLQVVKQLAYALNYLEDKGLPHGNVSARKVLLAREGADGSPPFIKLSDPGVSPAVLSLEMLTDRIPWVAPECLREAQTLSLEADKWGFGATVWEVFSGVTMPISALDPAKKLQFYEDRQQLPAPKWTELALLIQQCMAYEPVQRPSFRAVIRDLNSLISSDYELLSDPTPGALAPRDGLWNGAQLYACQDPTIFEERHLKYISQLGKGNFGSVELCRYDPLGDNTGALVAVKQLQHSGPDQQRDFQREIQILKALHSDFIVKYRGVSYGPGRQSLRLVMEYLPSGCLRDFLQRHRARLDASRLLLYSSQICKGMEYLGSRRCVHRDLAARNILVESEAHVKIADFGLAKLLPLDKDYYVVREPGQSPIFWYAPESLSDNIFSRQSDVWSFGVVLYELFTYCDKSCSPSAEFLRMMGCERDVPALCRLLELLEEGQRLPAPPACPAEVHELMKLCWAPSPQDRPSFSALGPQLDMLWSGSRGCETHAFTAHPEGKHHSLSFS
# In short: (§3)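 SelectScreen biochemical kinase profiling service; percent inhibition of each kinase at a single compound concentration of 100 nM.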
# [11] = tested on: ASPC1; assay: Induction of apoptosis in human Aspc-1 cells assessed as early apoptotic cells at 2.5 uM after 72 hrs by Annexin V-FITC/propidium iodide staining-based flow cytometry (reference value: 0%); type: functional; in short: as §1
# [12] = tested on: ASPC1; assay: Induction of apoptosis in human Aspc-1 cells assessed as early apoptotic cells at 10 uM after 72 hrs by Annexin V-FITC/propidium iodide staining-based flow cytometry (reference value: 0%); type: functional; in short: as §1
# [13] = biological target: Tyrosine-protein kinase receptor UFO (Homo sapiens) (UniProt P30530); assay: Inhibition of GST-tagged human AXL (473 end residues) at 100 nM relative to control; in short: as §3
# Chain of Tyrosine-protein kinase receptor UFO (Homo sapiens) (P30530 whole entry): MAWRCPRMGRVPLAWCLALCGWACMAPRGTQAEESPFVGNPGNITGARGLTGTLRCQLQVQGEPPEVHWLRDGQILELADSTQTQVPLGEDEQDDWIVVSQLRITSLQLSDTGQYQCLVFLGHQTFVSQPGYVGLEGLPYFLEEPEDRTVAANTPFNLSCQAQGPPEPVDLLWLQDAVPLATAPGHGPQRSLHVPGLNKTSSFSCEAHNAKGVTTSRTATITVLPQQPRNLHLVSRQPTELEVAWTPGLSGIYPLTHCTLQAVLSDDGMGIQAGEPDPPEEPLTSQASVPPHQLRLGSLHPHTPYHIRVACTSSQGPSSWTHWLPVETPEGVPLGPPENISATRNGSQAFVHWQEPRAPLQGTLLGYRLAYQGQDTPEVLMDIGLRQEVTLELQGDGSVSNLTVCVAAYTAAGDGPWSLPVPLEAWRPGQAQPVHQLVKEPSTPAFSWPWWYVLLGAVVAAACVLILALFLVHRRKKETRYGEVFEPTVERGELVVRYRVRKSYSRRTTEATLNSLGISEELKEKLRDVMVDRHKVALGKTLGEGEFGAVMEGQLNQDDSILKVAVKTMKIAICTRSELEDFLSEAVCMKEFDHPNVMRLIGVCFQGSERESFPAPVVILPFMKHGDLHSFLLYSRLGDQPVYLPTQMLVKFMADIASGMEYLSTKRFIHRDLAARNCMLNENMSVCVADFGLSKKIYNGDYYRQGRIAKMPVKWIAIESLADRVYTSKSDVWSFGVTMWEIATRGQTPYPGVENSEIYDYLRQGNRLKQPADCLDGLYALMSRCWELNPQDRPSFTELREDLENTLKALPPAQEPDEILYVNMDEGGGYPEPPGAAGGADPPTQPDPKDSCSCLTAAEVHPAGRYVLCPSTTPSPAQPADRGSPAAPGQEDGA
# [14] = tested on: PANC-1 (human); assay: Antiproliferative activity against human PANC-1 cells assessed as cell viability at 8 uM after 72 hrs by MTT assay (reference value: 97%); settings: PANC-1, 72 h
# [15] = biological target: Protein-tyrosine kinase 2-beta (Homo sapiens) (UniProt Q14289); assay: Inhibition of recombinant full length GST-tagged human PYK2 cytoplasmic domain expressed in baculovirus expression system at 100 nM relative to control; in short: as §3
# Chain of Protein-tyrosine kinase 2-beta (Homo sapiens) (Q14289 whole entry, looked up, the tested form may be a part): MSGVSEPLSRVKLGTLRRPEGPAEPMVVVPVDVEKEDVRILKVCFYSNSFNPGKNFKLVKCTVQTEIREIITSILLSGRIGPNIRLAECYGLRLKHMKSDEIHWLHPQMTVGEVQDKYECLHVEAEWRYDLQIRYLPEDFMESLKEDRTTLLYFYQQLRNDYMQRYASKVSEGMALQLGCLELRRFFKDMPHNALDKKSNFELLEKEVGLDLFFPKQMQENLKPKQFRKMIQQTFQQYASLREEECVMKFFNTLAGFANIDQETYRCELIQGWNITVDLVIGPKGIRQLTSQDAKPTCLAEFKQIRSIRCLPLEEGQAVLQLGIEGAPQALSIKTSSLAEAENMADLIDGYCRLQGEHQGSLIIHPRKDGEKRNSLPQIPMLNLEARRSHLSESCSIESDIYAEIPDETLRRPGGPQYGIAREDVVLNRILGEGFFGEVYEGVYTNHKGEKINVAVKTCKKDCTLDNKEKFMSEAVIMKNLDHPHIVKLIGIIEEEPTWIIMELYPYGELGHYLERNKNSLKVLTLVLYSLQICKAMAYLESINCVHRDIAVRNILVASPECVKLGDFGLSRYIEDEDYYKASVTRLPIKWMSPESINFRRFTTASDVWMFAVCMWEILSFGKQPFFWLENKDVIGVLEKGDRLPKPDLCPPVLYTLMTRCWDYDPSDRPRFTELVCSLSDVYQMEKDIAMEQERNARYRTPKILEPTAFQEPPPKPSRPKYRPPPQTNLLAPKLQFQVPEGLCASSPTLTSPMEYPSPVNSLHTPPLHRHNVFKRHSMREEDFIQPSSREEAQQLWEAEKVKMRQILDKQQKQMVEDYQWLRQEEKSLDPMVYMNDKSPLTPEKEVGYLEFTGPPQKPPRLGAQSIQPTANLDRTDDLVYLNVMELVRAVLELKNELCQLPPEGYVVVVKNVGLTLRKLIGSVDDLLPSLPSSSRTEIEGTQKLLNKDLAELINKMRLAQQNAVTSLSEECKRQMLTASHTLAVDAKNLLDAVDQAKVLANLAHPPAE
# [16] = tested on: ASPC1; assay: Antiproliferative activity against human Aspc-1 cells assessed as cell viability at 4 uM after 48 hrs by MTT assay (reference value: 98.1%); type: functional; settings: ASPC1, 48 h, read-out: Activity
# [17] = tested on: ASPC1; assay: Cell cycle arrest in human Aspc-1 cells assessed as accumulation at G0/G1 phase at 5 uM after 72 hrs by propidium iodide staining-based flow cytometry (reference value: 39.41%); type: functional
# [18] = tested on: ASPC1; assay: Antiproliferative activity against human Aspc-1 cells assessed as cell viability at 4 uM after 72 hrs by MTT assay (reference value: 97%); type: functional; settings: ASPC1, 72 h, read-out: Activity
# [19] = tested on: ASPC1; assay: Antiproliferative activity against human Aspc-1 cells assessed as cell viability at 0.5 uM after 48 hrs by MTT assay (reference value: 98.1%); type: functional; settings: ASPC1, 48 h, read-out: Activity
smiles,measurement,setting,value
CCOP(=O)(CCCOc1ccc(Nc2ncc([N+](=O)[O-])c(Nc3ccccc3C(=O)NC)n2)cc1)N1CCOCC1 (centres undefined),Activity,[1],20.7%
same,viability at 10 µM,[2],7.7%
same,Activity,[3],75.3%
same,Activity,[4],0.4%
same,IC50,[5],1.66 µM
same,viability at 0.5 µM,[6],94.4%
same,IC50,[7],0.57 µM
same,inhibition,[8],45%
same,viability at 5 µM,[9],40.1%
same,inhibition,[10],26%
same,Activity,[11],21%
same,Activity,[12],16.6%
same,inhibition,[13],60%
same,viability at 8 µM,[14],18.1%
same,inhibition,[15],71%
same,viability at 4 µM,[16],47.7%
same,Activity,[17],40.06%
same,viability at 4 µM,[18],40.8%
same,viability at 0.5 µM,[19],97.4%
